Test [1] deals with T1, Serotonin 3 (5-HT3) receptor (Rattus norvegicus, UniProt P35563+Q9JJ16).
T1 sequence (P35563 whole entry): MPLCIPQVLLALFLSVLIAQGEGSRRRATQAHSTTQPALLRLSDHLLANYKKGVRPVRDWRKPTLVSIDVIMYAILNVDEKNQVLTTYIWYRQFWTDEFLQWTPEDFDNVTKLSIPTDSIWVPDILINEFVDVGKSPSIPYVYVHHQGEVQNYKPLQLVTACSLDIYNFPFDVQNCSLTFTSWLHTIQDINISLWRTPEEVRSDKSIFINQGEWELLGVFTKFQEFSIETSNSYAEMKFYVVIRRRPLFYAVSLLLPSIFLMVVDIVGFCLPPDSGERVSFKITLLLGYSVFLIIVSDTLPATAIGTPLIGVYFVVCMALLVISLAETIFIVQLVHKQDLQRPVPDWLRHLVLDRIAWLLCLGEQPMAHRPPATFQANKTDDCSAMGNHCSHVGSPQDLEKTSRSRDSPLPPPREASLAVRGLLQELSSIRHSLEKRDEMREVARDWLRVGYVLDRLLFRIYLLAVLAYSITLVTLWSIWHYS
T1 sequence (Q9JJ16 whole entry): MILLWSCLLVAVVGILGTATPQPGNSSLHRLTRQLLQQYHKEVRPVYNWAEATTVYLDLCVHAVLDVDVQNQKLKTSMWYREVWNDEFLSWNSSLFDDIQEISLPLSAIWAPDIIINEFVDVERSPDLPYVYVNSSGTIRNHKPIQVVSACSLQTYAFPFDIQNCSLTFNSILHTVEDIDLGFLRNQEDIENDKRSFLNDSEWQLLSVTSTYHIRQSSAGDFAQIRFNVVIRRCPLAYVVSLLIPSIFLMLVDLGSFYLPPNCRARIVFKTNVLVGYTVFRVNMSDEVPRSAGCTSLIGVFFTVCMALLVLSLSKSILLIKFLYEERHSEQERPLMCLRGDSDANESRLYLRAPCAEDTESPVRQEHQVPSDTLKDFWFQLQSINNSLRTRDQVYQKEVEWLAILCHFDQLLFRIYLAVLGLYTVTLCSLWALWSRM
The test is described as follows: In vitro displacement of [3H]ICS-205-930 from 5-hydroxytryptamine 3 receptor in cultured NG-108-15 […] cells. In general terms: Displacement assays read how much labelled ligand stays bound in the presence of the test substance.

Test [2] has as its system Rattus norvegicus. The test is described as follows: Percent inhibition of serotonin-induced B-J reflex (Bezold-Jarisch reflex)in the right femoral vein of rat at a dose of 10 ug/kg. Type of test: functional. Put shortly:
(§1)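 Rats given test compound and serotonin intravenously through a cannula in the right femoral vein. Von Bezold-Jarisch reflex read as blockade of serotonin-induced bradycardia. Otherwise run by a previously published procedure.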

Test [3] concerns Rattus norvegicus. The test is described as follows: Percent response to 100 ug/kg serotonin was determined as blockade of serotonin-induced bradycardia in anesthetized rat. The test is classed as functional. Put shortly: (§2)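 Rat von Bezold–Jarisch reflex, read as blockade of serotonin-induced bradycardia. Test compound and serotonin were both given iv through a cannula in the right femoral vein.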

Test [4] deals with Rattus norvegicus. The test is described as follows: Percent inhibition of serotonin-induced B-J reflex (Bezold-Jarisch reflex)in the right femoral vein of rat at a dose of 50 ug/kg. The test is classed as functional. In outline: as §1
Test [5] concerns Rattus norvegicus. The test is described as follows: (§3) Percent inhibition of serotonin-induced B-J reflex (Bezold-Jarisch reflex)in the right femoral vein of rat at a dose of 100 ug/kg. The test is classed as functional. In outline:
as §2

Test [6] relates to Rattus norvegicus. The test is described as follows: (§4) Percent inhibition of serotonin-induced B-J reflex (Bezold-Jarisch reflex)in the right femoral vein of rat at a dose of 2 ug/kg. The test is classed as functional. In outline:
as §1

Test [7] relates to Rattus norvegicus. The description is as §3. Type of test: functional. In outline:
as §1
This is another data set of the same source.

Test [8] has as its system Rattus norvegicus. The test is described as follows: Percent inhibition of serotonin-induced B-J reflex (Bezold-Jarisch reflex)in the right femoral vein of rat at a dose of 1 mg/kg po. The test is classed as functional.
Test [9] has as its system Rattus norvegicus. The test is described as follows: Percent inhibition of serotonin-induced B-J reflex (Bezold-Jarisch reflex)in the right femoral vein of rat at a dose of 20 ug/kg. The test is classed as functional. Put shortly: as §2
The test system of test [10] is Rattus norvegicus. The test is described as §4. Type of test: functional. Put shortly:
as §2
This is another data set of the same source.

Molecules are shown by their SMILES.

Broadly, the Ki is the dissociation constant of the complex between target and ligand, obtained from inhibition or displacement. Low readings indicate tighter binding, high ones weaker binding. As a reminder, the inhibition in vivo is the change of the read-out against control, counted positive when it falls. The low end stands for a weak effect, the high end for a strong effect. In turn, `Cc1[nH]c2ccc(O)cc2c1CCN` came in with an inhibition constant (Ki) in [1] of 1.22 µM. The same compound had an inhibition in vivo at 0.01 mg/kg in the test with Rattus norvegicus [2] of 23%. The compound also came in with a Response in the test on Rattus norvegicus [3] of 41%. Further, in the test on Rattus norvegicus [4], 0.05 mg/kg produced 66% inhibition in vivo.

For `Cc1nc(Cc2nc(-c3ccccc3)cs2)c[nH]1`, in test [1], the inhibition constant (Ki) is 0.226 µM. Also, the Response in the test on Rattus norvegicus [3] was determined as 0%. For the same compound, the inhibition in vivo at 0.1 mg/kg in the test with Rattus norvegicus [5] turned out to be 7%.

Consider `c1ccc(-c2csc(Cc3c[nH]cn3)n2)cc1`, for which the inhibition constant (Ki) in [1] was 0.00099 µM. The inhibition in vivo at 0.002 mg/kg with Rattus norvegicus [6] amounted to 41%. In the test with Rattus norvegicus [3], this compound showed a Response of 80%.

`Cc1nccn1Cc1nc(-c2c[nH]c3ccccc23)cs1` came in with an inhibitory constant (Ki) in [1] of over 1 µM. Also, the Response in the test with Rattus norvegicus [3] is given as 0%. For the same compound, in the test with Rattus norvegicus [5], the inhibition in vivo at 0.1 mg/kg came out at 7%.

The compound `Cc1[nH]cnc1Cc1nc(-c2c[nH]c3ccccc23)cs1` had an inhibition constant (Ki) in [1] of 0.0104 µM. Moreover, the Response in the test with Rattus norvegicus [3] is reported as 0%. In the test on Rattus norvegicus [7], this compound came in with an inhibition in vivo at 0.1 mg/kg of 45%.

The compound `Cc1[nH]cnc1Cc1nc(-c2ccccc2)cs1` gave a Ki in test [1] of 0.0015 µM. This compound displayed an inhibition in vivo at 1 mg/kg with Rattus norvegicus [8] of 67%. Also, in the test with Rattus norvegicus [6], the inhibition in vivo at 0.002 mg/kg amounted to 11%. In addition, in the test with Rattus norvegicus [3], the Response is recorded as 0%. Further, the inhibition in vivo at 0.02 mg/kg in the test on Rattus norvegicus [9] is 86%.

As for `N=C(N)NCc1nc(-c2c[nH]c3ccccc23)cs1`, the inhibition constant Ki in test [1] stood at 0.0033 µM. The same compound returned an inhibition in vivo at 1 mg/kg with Rattus norvegicus [8] of 0%. Also, the Response in the test with Rattus norvegicus [3] is recorded as 60%. The compound further yielded an inhibition in vivo at 0.02 mg/kg in the test on Rattus norvegicus [9] of 82%. Also, in the test on Rattus norvegicus [10], 0.002 mg/kg produced 51% inhibition in vivo.

The compound `c1ccc2c(-c3csc(Cc4c[nH]cn4)n3)c[nH]c2c1` came in with a Ki in test [1] of 0.0142 µM. For the same compound, the Response with Rattus norvegicus [3] was determined as 14%. The compound further yielded an inhibition in vivo at 0.1 mg/kg in the test on Rattus norvegicus [7] of 63%.

As for `Cc1nccn1CC1CCc2c(c3ccccc3n2C)C1=O` (centres undefined) [ONDANSETRON], the Response with Rattus norvegicus [3] was 0%. This compound also had an inhibition in vivo at 0.02 mg/kg in the test on Rattus norvegicus [9] of 90%. This compound also yielded an inhibition in vivo at 0.002 mg/kg in the test on Rattus norvegicus [10] of 43%.

In the case of `CN1[C@@H]2CC[C@H]1C[C@@H](OC(=O)c1c[nH]c3ccccc13)C2` [TROPISETRON], the inhibition in vivo at 0.002 mg/kg in the test on Rattus norvegicus [6] amounted to 76%. For the same compound, the Response in the test with Rattus norvegicus [3] was determined as 0%.

These data come from ChEMBL document CHEMBL1124924, “Aromatic thiazole derivatives: structurally novel and selective serotonin-3 receptor antagonists” (J Med Chem, 1990).
